Measured values from ChEMBL document CHEMBL5241063, “Synthetic and medicinal perspective of quinolines as antiviral agents” (Eur J Med Chem, 2021).

Columns and labels:
[1] = system: Human immunodeficiency virus 1; experiment: Antiviral activity against HIV-1 infected in human H9 cells assessed as inhibition of viral replication; assay type: functional, organism-based; settings: Human immunodeficiency virus 1, H9
[2] = system: Human immunodeficiency virus 1; experiment: Antiviral activity against HIV-1 IIIB infected in human MT2 cells assessed as inhibition of viral replication by p24 ELISA method; assay type: functional, organism-based; settings: Human immunodeficiency virus 1, IIIB
[3] = system: Human immunodeficiency virus 1; experiment: Antiviral activity against HIV-1 92US657 infected in human MT2 cells assessed as inhibition of viral infection; assay type: functional, organism-based; settings: Human immunodeficiency virus 1, 92US657, MT2
[4] = system: enterovirus D68; experiment: Antiviral activity against Enterovirus D68 US/KY/14-18953 infected in human RD cells assessed as reduction in virus induced cytopathic effect; assay type: functional, organism-based; settings: Enterovirus D, US/KY/14-18953, RD
[5] = system: Ebolavirus; experiment: Antiviral activity against recombinant VSV-deltaG pseudotyped GFP-tagged EBOV infected in human Huh-7 cells preincubated with cells for 1 hr followed by viral infection and measured after 16 hrs by […] assay; assay type: functional, organism-based; settings: Orthoebolavirus
[6] = Selectivity index, ratio of CC50 for cytotoxicity against human Huh-7 cells to IC50 for antiviral activity against recombinant VSV-deltaG pseudotyped GFP-tagged EBOV infected in human Huh-7 cells; assay type: toxicity, cell-based; settings: read-out: Ratio CC50/IC50
[7] = Cytotoxicity against human CEM-SS cells assessed as inhibition of cell growth; assay type: toxicity, cell-based
[8] = Selectivity index, ratio of CC50 for cytotoxicity against human RD cells to EC50 for antiviral activity against Enterovirus D68 US/KY/14-18953 infected in human RD cells; assay type: toxicity, cell-based; settings: read-out: Ratio CC50/EC50
[9] = Inhibition of HIV-1 integrase; parameters: species or system Human immunodeficiency virus 1
[10] = Cytotoxicity against human RD cells by neutral red method; assay type: toxicity, cell-based
[11] = Cytotoxicity against african green monkey Vero cells incubated for 48 hrs by CellTiter-Glo luminescence based assay; assay type: toxicity, cell-based; settings: chlorocebus sabaeus
[12] = system: dengue virus type 2; experiment: Antiviral activity against Dengue virus serotype 2 infected in african green monkey Vero cells assessed as reduction in virus yield preincubated for 1 hr followed by replacement with medium containing compounds and measured after 48 hrs by crystal violet staining based plaque assay; assay type: functional, organism-based
[13] = Cytotoxicity against african green monkey Vero E6 cells by CCK8 assay; assay type: toxicity, cell-based, Vero C1008; settings: chlorocebus sabaeus
[14] = system: Human immunodeficiency virus 1; experiment: Anti-HIV activity against HIV-1 NL4.3 infected in human MT2 cells measured after 7 days by MTT assay; assay type: functional, organism-based; settings: Human immunodeficiency virus 1, NL4.3, MT2, 168 h
[15] = system: Human immunodeficiency virus 1; experiment: Antiviral activity against HIV-1 infected in human HeLa P4 cells assessed as inhibition of viral particles production; assay type: functional, organism-based; settings: Human immunodeficiency virus 1, HeLaP4
[16] = system: SNB-19; experiment: (§1) Cytotoxicity against human SNB-19 cells incubated for 24 hrs; assay type: toxicity, cell-based; settings: snb-19, 24 h
[17] = system: Human immunodeficiency virus 1; experiment: Antiviral activity against HIV-1 infected in human CEM-SS cells assessed as reduction in virus induced cytopathic effect by XTT assay; assay type: functional, organism-based; settings: Human immunodeficiency virus 1, CEM-SS
[18] = system: Vero; experiment: (§2) Cytotoxicity against african green monkey Vero cells incubated for 48 hrs; assay type: toxicity, cell-based; settings: chlorocebus sabaeus, vero, 48 h
[19] = system: Human immunodeficiency virus 1; experiment: Anti-HIV activity against HIV-1 NL4.3 infected in human MT2 cells measured after 48 hrs by luminescence based assay; assay type: functional, organism-based; settings: Human immunodeficiency virus 1, NL4.3, MT2, 48 h
[20] = target: Human immunodeficiency virus type 1 reverse transcriptase (Human immunodeficiency virus 1, UniProt Q72547); experiment: Inhibition of HIV-1 reverse transcriptase incubated for 90 mins by liquid scintillation counting analysis
[21] = as §2; assay type: toxicity, cell-based; settings: chlorocebus sabaeus, Vero cells
[22] = Selectivity index, ratio of CC50 for cytotoxicity against african green monkey Vero cells to EC50 for antiviral activity against ZIKV PRVABC59; assay type: toxicity, cell-based; settings: read-out: Ratio CC50/EC50
[23] = as §1; assay type: toxicity, cell-based; settings: SNB-19 cells
[24] = system: Zika virus; experiment: Antiviral activity against ZIKV PRVABC59; assay type: functional, organism-based
In short: (§3)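 Human glioblastoma SNB-19 cells were infected with ZIKV strain PRVABC59 at MOI 1. Virus production was measured by titer assay in Vero cells. Niclosamide served as positive and quality control in each antiviral assay.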

[25] = Selectivity index, ratio of CC50 for cytotoxicity against human SNB-19 cells to EC50 for antiviral activity against ZIKV PRVABC59; assay type: toxicity, cell-based; settings: read-out: Ratio CC50/EC50; in short: as §3

COc1c2ccc(O)cc2nc2occc12 [CONFUSAMELINE]
EC50 [1]: < 5.85 µM

Cc1cccc2cc(/C=C3\NC(=O)N(Cc4ccccc4)C3=O)c(Cl)nc12
EC50 [2]: 0.148 µM
EC50 [3]: 0.52 µM

COc1ccc2nc(OC)c(/C=C3\NC(=O)N(CCc4ccccc4)C3=O)cc2c1
EC50 [2]: 1.51 µM
EC50 [3]: 0.52 µM

CN(C)CCNC(=O)c1cc(Oc2ccccc2)nc2ccc(Cl)cc12
EC50 [4]: 1.2 µM

CCCCCCNCc1cc(Nc2ccnc3cc(Cl)ccc23)ccc1O
IC50 [5]: 0.29 µM

CN(C)CCNC(=O)c1cc(Oc2ccccc2)nc2ccc(F)cc12
EC50 [4]: 0.6 µM

CCN(CC)Cc1cc(Nc2ccnc3cc(Cl)ccc23)ccc1O [AMODIAQUINE]
selectivity ratio [6]: 37

CCCCN(CCCC)Cc1cc(Nc2ccnc3cc(Cl)ccc23)ccc1O
IC50 [5]: 0.72 µM
selectivity ratio [6]: > 130

C=CC(C)(C)C1(CC=C(C)C)C(=O)Nc2ccccc2C1=O (centres undefined) [BUCHAPINE]
IC50 [7]: 29 µM

CC(C)Oc1ccc2cc(/C=C3\NC(=O)N(CCc4ccccc4)C3=O)c(Cl)nc2c1
EC50 [2]: 0.33 µM
EC50 [3]: 0.52 µM

O=C1N/C(=C\c2cccc3ccccc23)C(=O)N1Cc1ccccc1
EC50 [2]: 1.52 µM
EC50 [3]: 0.52 µM

O=C(NCCN1CCCC1)c1cc(Oc2cccs2)nc2ccccc12
EC50 [4]: 0.06 µM
selectivity ratio [8]: > 600

Cc1ccc2nc(Cl)c(/C=C3\NC(=O)N(Cc4ccccc4)C3=O)cc2c1
EC50 [2]: 5.54 µM
EC50 [3]: 0.52 µM

O=C(O)c1ccc2ccc(/C=C/c3ccc(O)c(O)c3)nc2c1O
IC50 [9]: 2.4 µM

O=C1N/C(=C\c2cc3ccccc3nc2Cl)C(=O)N1Cc1ccccc1
EC50 [2]: 50.6 µM
EC50 [3]: 0.52 µM

O=C(NCc1ccc(O)c(O)c1O)c1ccc2ccc(C(=O)O)c(O)c2n1
IC50 [9]: 1.5 µM

O=C1N/C(=C\c2cccc3ccccc23)C(=O)N1CCc1ccccc1
EC50 [2]: 1.93 µM
EC50 [3]: 0.52 µM

O=C(NCc1ccc(O)c(O)c1)c1ccc2ccc(C(=O)O)c(O)c2n1
IC50 [9]: 5 µM

COc1ccc2cc(/C=C3\NC(=O)N(CCc4ccccc4)C3=O)c(Cl)nc2c1
EC50 [2]: 0.46 µM
EC50 [3]: 0.52 µM

O=C1N/C(=C\c2cc3ccccc3nc2Cl)C(=O)N1CCc1ccccc1
EC50 [2]: 2.92 µM
EC50 [3]: 0.52 µM

CN(C)CCNC(=O)c1cc(Oc2ccccc2)nc2ccccc12
CC50 [10]: 73.7 µM
EC50 [4]: 0.4 µM
selectivity ratio [8]: 184

CC(C)Cc1ccc2c(Cl)cc(Cl)c(O)c2n1
CC50 at 48 h [11]: 19.4 µM
IC50 [12]: 0.49 µM

CCN(CCO)CCCC(C)Nc1ccnc2cc(Cl)ccc12 (centres undefined) [HYDROXYCHLOROQUINE]
CC50 [13]: 273 µM

COc1cc(OC)c2ccc(-c3cccc([N+](=O)[O-])c3)nc2c1
IC50 [14]: 18.5 µM

COc1cc(/C=C/c2ccc3c(C(=O)O)cc(C(=O)O)c(O)c3c2)cc(O)c1O
IC50 [15]: 1.6 µM

CCN(CC)Cc1cc(Nc2ccnc3cc(I)ccc23)ccc1O
IC50 [5]: 0.64 µM
selectivity ratio [6]: > 130

C=C1CC[C@@H]2[C@](C)(CO)[C@H](O)CC[C@@]2(C)[C@@H]1C/C=C1/C(=O)OC[C@@H]1Oc1cccc2ccc(C)nc12
CC50 [16]: > 100 µM

Cc1ccc2nc(Cl)c(/C=C3\NC(=O)N(CCc4ccccc4)C3=O)cc2c1
EC50 [2]: 22.8 µM
EC50 [3]: 0.5 µM

C=CC(C)(C)C1(CC=C(C)C)C(=O)Nc2ccccc2C1OCC=C(C)C (centres undefined)
EC50 [17]: 1.64 µM
IC50 [7]: 26.9 µM

COc1c2ccoc2nc2c(OC)cccc12 [GAMMA-FAGARINE]
EC50 [1]: < 5.85 µM

Cc1ccc2cc(/C=C3\NC(=O)N(Cc4ccccc4)C3=O)c(Cl)nc2c1
EC50 [2]: 0.71 µM
EC50 [3]: 0.52 µM

COc1c2[nH]c3occc3c(OC)c-2ccc1=O [HAPLOPINE]
EC50 [1]: < 5.85 µM

Cc1ccc2cc(/C=C3\NC(=O)N(CCc4ccccc4)C3=O)c(Cl)nc2c1
EC50 [2]: 2.55 µM
EC50 [3]: 0.52 µM

O=C(NNc1ccc([N+](=O)[O-])cc1[N+](=O)[O-])c1ccc2ccc(C(=O)O)c(O)c2n1
IC50 [9]: 3 µM

C=C1CC[C@@H]2[C@](C)(CO)[C@H](O)CC[C@@]2(C)[C@@H]1C/C=C1/C(=O)OC[C@@H]1Oc1c(Cl)cc(Cl)c2cccnc12
CC50 [18]: > 100 µM
CC50 [16]: > 100 µM

Nc1cccc([C@@H]2C[C@H](N3CCCC3=O)c3ccccc3N2)c1
IC50 [19]: 50 µM

CCN(CC)CCNC(=O)c1cc(OC(C)C)nc2ccccc12
CC50 [10]: 11.2 µM

COc1cc(NC(=O)c2ccc3ccc(C(=O)O)c(O)c3n2)cc(O)c1O
IC50 [9]: 6.5 µM

CC(C)[C@H]1C(=O)OC[C@@H](NC(=O)c2nc3ccccc3cc2O)C(=O)N2CCCC[C@H]2C(=O)NCC(=O)N(C)CC(=O)N(C)[C@@H](C(C)C)C(=O)OC[C@@H](NC(=O)c2nc3ccccc3cc2O)C(=O)N2CCCC[C@H]2C(=O)NCC(=O)N(C)CC(=O)N1C
IC50 [20]: 0.00013 µM

COc1nc2ccccc2cc1/C=C1\NC(=O)N(CCc2ccccc2)C1=O
EC50 [2]: 0.42 µM
EC50 [3]: 0.52 µM

Cc1cc(C)c2c(c1)N[C@H](c1cccc(N)c1)C[C@@H]2N1CCCC1=O
IC50 [19]: 50 µM

CN(C)CCNC(=O)c1cc(Oc2cccs2)nc2ccccc12
EC50 [4]: 0.04 µM
selectivity ratio [8]: > 600

CCCCCCCCN(C)Cc1cc(Nc2ccnc3cc(I)ccc23)ccc1O
IC50 [5]: 0.26 µM
selectivity ratio [6]: > 100

CC(C)c1ccc2c(Cl)cc(Cl)c(O)c2n1
CC50 at 48 h [11]: 16.1 µM
IC50 [12]: 3.03 µM

O=C(O)/C=C\c1cc(C(=O)O)c(O)c2cc(/C=C/c3ccc(O)c(O)c3)ccc12
IC50 [15]: 35 µM

COc1cc2c(c(OC)c1)[C@@H](N1CCCC1=O)C[C@@H](c1cccc(N)c1)N2
IC50 [19]: 50 µM

COc1cc(/C=C/c2ccc3ccc(C(=O)O)c(O)c3n2)cc(O)c1O
IC50 [9]: 0.7 µM

COc1ccc2nc(OC)c(/C=C3\NC(=O)N(Cc4ccccc4)C3=O)cc2c1
EC50 [2]: 0.27 µM
EC50 [3]: 0.52 µM

CCN(CC)Cc1cc(Nc2c(Oc3ccccc3)cnc3cc(Cl)ccc23)ccc1O
IC50 [5]: 0.73 µM

CCN(CC)CCCC(C)Nc1ccnc2cc(Cl)ccc12 (centres undefined) [CHLOROQUINE]
CC50 [13]: 250 µM

COc1nc2ccccc2cc1/C=C1\NC(=O)N(Cc2ccccc2)C1=O
EC50 [2]: 1.41 µM
EC50 [3]: 0.52 µM

COc1ccc2nc(Cl)c(/C=C3\NC(=O)N(Cc4ccccc4)C3=O)cc2c1
EC50 [2]: 1.96 µM
EC50 [3]: 0.52 µM

COc1ccc2nc(Cl)c(/C=C3\NC(=O)N(CCc4ccccc4)C3=O)cc2c1
EC50 [2]: 1.01 µM
EC50 [3]: 0.52 µM

Cc1cccc2cc(/C=C3\NC(=O)N(CCc4ccccc4)C3=O)c(Cl)nc12
EC50 [2]: 0.5 µM
EC50 [3]: 0.52 µM

C=C1CC[C@H]2[C@@](C)(CCC(O)[C@@]2(C)CO)[C@@H]1C/C=C1/C(=O)OC[C@H]1Oc1cccc2cccnc12 (some centres undefined)
CC50 at 48 h [21]: 22.8 µM
selectivity ratio [22]: 2.1
CC50 at 24 h [23]: 60.1 µM
EC50 [24]: 11 µM
selectivity ratio [25]: 5.5

O=C(O)c1ccc2ccc(/C=C/c3ccccc3)nc2c1O
IC50 [9]: 5.3 µM
